According to ChEMBL document CHEMBL3414560, “Discovery of 4-(dihydropyridinon-3-yl)amino-5-methylthieno[2,3-d]pyrimidine derivatives as potent Mnk inhibitors: synthesis, structure-activity relationship analysis and biological evaluation” (Eur J Med Chem, 2015):
Calls of active or inactive are those of the source. No cut-off for these calls is given here.

Columns and labels:
[1] = target: T1, MAP kinase-interacting serine/threonine-protein kinase 1 (Homo sapiens, UniProt Q9BUB5); assay: Inhibition of Mnk1 (unknown origin) pre-incubated for 10 mins before eIF4E peptide substrate addition by ADP-Glo kinase assay
Target sequence in this assay (Q9BUB5 whole entry): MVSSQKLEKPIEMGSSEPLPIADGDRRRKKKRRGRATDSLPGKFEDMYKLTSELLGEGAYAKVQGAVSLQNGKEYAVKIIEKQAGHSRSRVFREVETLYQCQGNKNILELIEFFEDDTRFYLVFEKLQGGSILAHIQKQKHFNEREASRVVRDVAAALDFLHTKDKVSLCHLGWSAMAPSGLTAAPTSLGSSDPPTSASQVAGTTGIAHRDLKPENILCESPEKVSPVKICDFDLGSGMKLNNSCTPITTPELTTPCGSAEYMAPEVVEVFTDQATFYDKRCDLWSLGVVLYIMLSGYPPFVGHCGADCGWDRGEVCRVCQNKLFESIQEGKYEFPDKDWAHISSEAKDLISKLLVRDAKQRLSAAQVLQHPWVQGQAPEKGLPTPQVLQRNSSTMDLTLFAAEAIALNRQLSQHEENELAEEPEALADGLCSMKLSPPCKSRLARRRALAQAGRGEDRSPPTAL

[2] = target: MAP kinase-interacting serine/threonine-protein kinase 2 (Homo sapiens, UniProt Q9HBH9); assay: Inhibition of Mnk2 (unknown origin) pre-incubated for 10 mins before eIF4E peptide substrate addition by ADP-Glo kinase assay
Sequence of MAP kinase-interacting serine/threonine-protein kinase 2 (Q9HBH9 whole entry): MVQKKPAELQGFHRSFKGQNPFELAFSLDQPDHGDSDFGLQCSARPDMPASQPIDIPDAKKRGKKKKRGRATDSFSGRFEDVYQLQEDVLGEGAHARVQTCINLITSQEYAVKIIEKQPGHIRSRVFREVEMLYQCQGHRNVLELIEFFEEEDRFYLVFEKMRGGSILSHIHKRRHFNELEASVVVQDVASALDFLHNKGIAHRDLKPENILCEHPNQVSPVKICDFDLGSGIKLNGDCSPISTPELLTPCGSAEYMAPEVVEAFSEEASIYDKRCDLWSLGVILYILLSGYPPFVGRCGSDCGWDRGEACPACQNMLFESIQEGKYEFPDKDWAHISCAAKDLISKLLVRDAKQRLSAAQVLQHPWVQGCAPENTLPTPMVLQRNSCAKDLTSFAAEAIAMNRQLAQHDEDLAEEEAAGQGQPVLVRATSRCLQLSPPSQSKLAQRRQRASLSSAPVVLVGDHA

MV4-11 [3] = assay: Growth inhibition of human MV4-11 cells after 72 hrs by resazurin assay; type: functional; conditions: MV4-11, 72 h
[4] = target: CDK2/Cyclin A2 (Homo sapiens) (UniProt P24941+P20248); assay: Inhibition of CDK2/cyclinA (unknown origin) assessed as reduction in kinase activity at 10 uM using ATP; type: protein-complex assay
[5] = target: CDK9/cyclin T1 (Homo sapiens) (UniProt O60563+P50750); assay: Inhibition of CDK9/cyclinT1 (unknown origin) assessed as reduction in kinase activity at 10 uM using ATP; type: protein-complex assay
[6] = target: Mitogen-activated protein kinase 1 (Homo sapiens) (UniProt P28482); assay: Inhibition of MAPK1 (unknown origin) assessed as reduction in kinase activity at 10 uM using ATP
Sequence of Mitogen-activated protein kinase 1 (Homo sapiens) (P28482 whole entry): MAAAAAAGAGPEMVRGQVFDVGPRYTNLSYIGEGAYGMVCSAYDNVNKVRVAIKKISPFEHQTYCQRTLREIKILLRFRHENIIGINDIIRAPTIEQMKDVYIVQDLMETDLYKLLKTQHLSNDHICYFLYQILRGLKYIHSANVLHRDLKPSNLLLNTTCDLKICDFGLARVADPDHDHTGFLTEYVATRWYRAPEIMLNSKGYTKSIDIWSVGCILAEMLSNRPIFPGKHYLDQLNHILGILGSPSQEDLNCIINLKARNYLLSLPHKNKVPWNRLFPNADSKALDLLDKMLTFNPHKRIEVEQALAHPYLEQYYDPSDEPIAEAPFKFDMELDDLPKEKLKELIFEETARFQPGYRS

[7] = target: Serine/threonine-protein kinase mTOR (Homo sapiens) (UniProt P42345); assay: Inhibition of mTOR (unknown origin) assessed as reduction in kinase activity at 10 uM using ATP
[8] = target: RAC-alpha serine/threonine-protein kinase (Homo sapiens) (UniProt P31749); assay: Inhibition of PKBalpha (unknown origin) assessed as reduction in kinase activity at 10 uM using ATP
Sequence of RAC-alpha serine/threonine-protein kinase (Homo sapiens) (P31749 whole entry): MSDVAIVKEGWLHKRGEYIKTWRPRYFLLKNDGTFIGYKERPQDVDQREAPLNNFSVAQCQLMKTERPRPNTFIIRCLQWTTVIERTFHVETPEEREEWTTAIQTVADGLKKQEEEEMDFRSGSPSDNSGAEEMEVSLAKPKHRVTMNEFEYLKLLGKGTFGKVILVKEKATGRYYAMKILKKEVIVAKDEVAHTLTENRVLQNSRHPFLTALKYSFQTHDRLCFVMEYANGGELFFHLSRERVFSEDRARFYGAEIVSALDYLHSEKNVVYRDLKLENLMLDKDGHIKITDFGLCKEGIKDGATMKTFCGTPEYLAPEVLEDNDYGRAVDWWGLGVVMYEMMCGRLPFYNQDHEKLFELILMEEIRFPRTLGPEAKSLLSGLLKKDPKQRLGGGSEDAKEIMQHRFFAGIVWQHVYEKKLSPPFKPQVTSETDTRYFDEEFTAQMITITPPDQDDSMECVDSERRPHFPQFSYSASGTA

[9] = target: Mitogen-activated protein kinase 14 (Homo sapiens) (UniProt Q16539); assay: Inhibition of SAPK2a (unknown origin) assessed as reduction in kinase activity at 10 uM using ATP
Sequence of Mitogen-activated protein kinase 14 (Homo sapiens) (Q16539 whole entry): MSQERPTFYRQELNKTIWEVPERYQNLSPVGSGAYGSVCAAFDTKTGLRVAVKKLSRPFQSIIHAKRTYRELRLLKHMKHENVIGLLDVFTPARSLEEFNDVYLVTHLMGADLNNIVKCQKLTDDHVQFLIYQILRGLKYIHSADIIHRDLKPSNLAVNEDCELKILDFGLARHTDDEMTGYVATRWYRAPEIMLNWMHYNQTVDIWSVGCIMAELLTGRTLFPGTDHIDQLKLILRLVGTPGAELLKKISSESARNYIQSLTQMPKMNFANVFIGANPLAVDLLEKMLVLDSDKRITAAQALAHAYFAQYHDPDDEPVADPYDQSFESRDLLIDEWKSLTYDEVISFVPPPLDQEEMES

Homo sapiens = species on record: Homo sapiens; assay: Inhibition of PI3K (unknown origin) assessed as reduction in kinase activity at 10 uM using ATP
[10] = target: Receptor-type tyrosine-protein kinase FLT3 (Homo sapiens) (UniProt P36888); assay: Inhibition of FLT3 (unknown origin) assessed as reduction in kinase activity at 10 uM using ATP
Sequence of Receptor-type tyrosine-protein kinase FLT3 (Homo sapiens) (P36888 whole entry): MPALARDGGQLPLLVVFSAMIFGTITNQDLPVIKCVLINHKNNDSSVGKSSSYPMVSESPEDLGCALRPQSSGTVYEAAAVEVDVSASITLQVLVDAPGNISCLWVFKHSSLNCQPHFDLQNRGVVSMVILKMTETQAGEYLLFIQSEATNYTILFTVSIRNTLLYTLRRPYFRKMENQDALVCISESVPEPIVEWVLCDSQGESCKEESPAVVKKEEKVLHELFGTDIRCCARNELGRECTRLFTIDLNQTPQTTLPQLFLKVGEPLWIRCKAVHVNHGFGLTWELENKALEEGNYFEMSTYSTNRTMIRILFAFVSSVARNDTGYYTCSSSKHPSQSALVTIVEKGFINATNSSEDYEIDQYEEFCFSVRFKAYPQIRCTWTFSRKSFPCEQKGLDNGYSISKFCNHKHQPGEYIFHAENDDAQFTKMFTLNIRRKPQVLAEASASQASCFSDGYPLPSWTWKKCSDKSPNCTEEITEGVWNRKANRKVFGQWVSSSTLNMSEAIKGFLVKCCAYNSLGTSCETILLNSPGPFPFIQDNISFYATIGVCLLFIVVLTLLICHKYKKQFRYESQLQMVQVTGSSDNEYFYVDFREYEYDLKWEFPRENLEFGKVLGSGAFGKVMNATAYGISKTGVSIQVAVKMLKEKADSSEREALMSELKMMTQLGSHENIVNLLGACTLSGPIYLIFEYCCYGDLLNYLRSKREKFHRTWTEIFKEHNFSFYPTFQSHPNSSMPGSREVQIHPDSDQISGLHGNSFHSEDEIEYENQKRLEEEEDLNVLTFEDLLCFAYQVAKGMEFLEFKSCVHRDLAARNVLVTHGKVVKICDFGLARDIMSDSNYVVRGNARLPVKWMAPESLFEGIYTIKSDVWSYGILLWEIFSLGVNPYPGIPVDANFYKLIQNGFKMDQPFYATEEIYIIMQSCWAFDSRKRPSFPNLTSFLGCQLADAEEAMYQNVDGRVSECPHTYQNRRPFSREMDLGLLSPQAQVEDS

[11] = target: Serine/threonine-protein kinase pim-1 (Homo sapiens) (UniProt P11309); assay: Inhibition of PIM1 (unknown origin) assessed as reduction in kinase activity at 10 uM using ATP
Sequence of Serine/threonine-protein kinase pim-1 (Homo sapiens) (P11309 whole entry, looked up): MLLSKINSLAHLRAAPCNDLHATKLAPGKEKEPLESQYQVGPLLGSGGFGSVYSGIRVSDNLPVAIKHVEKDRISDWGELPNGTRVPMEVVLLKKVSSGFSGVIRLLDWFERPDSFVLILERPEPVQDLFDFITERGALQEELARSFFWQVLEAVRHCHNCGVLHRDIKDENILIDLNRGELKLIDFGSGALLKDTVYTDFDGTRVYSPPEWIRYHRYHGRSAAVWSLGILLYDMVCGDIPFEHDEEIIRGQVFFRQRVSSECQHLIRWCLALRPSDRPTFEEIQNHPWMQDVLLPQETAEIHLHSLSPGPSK

MV4-11 [12] = assay: Induction of apoptosis in human MV4-11 cells at 20 uM after 24 hrs by FITC annexin-V/PI staining based flow cytometry; type: functional
Method in brief: (§1)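 MV-4-11 cells seeded at 8 × 10^4, overnight at 37 °C, 5% CO2, then treated 24 h (DMSO diluent control); pellets collected (300 × g, 5 min), stained with FITC annexin V/PI kit and analysed by flow cytometry within 1 h; apoptotic = annexin V+/PI− plus annexin V+/PI+ cells.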

MV4-11 [13] = assay: Induction of caspase-3/7 activation in human MV4-11 cells at 20 uM after 24 hrs; type: functional, cell-based
Method in brief: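 MV-4-11 cells treated 24 h, DMSO diluent as control; caspase-3/7 activity measured with Apo-ONE homogeneous caspase-3/7 kit per manufacturer, read on plate reader; expressed as relative activity.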

MV4-11 [14] = assay: Induction of cell cycle arrest in human MV4-11 cells assessed as accumulation at G1 phase at 20 uM after 24 hrs by FITC propidium iodide staining based flow cytometry (reference value: 58.1%); type: functional
MV4-11 [15] = assay: Induction of cell cycle arrest in human MV4-11 cells assessed as accumulation at subG1 phase at 20 uM after 24 hrs by FITC propidium iodide staining based flow cytometry (reference value: 7.7%); type: functional
MV4-11 [16] = assay: Induction of cell cycle arrest in human MV4-11 cells assessed as accumulation at S phase at 20 uM after 24 hrs by FITC propidium iodide staining based flow cytometry (reference value: 16.7%); type: functional
MV4-11 [17] = assay: Induction of cell cycle arrest in human MV4-11 cells assessed as accumulation at G2/M phase at 20 uM after 24 hrs by FITC propidium iodide staining based flow cytometry (reference value: 17.5%); type: functional
[18] = target: T1, MAP kinase-interacting serine/threonine-protein kinase 1; assay: Inhibition of Mnk1 in human MV4-11 cells assessed as reduction in eIF4E Ser209 phosphorylation at 20 uM after 24 hrs by Western blotting method; type: cell-based
Method in brief: (§2)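 MV-4-11 cells in RPMI-1640 with 10% FBS, exposed 24 h (DMSO diluent control); Western blot probing Mnk1, eIF4E, p-eIF4E Ser209, Bcl-2, Mcl-1, cyclin D1, PARP, cleaved PARP; β-actin as loading control; HRP-conjugated anti-mouse/anti-rabbit IgG secondaries.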
Target sequence in this assay (Q9BUB5 whole entry, looked up): as the sequence (Q9BUB5 whole entry) above

MV4-11 [19] = assay: Effect on total Mnk1 protein level in human MV4-11 cells at 20 uM after 24 hrs by Western blotting method; type: functional, cell-based; method in brief: as §2
MV4-11 [20] = assay: Effect on total eIF4E protein level in human MV4-11 cells at 20 uM after 24 hrs by Western blotting method; type: functional, cell-based; method in brief: as §2
MV4-11 [21] = assay: Induction of apoptosis in human MV4-11 cells assessed as reduction in Mcl1 expression at 20 uM after 24 hrs by Western blotting method; type: functional, cell-based; method in brief: as §2
MV4-11 [22] = assay: Induction of apoptosis in human MV4-11 cells assessed as induction of PARP cleavage expression at 20 uM after 24 hrs by Western blotting method; type: functional, cell-based; method in brief: as §2
MV4-11 [23] = assay: Reduction in cyclin D1 expression in human MV4-11 cells at 20 uM after 24 hrs by Western blotting method; type: functional, cell-based
Method in brief: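 MV-4-11 AML cells grown in RPMI-1640 with 10% FBS, treated 24 h at the stated concentration against a DMSO diluent control. Lysates probed by Western blot for cyclin D1, with β-actin as loading control and HRP-conjugated anti-mouse/anti-rabbit IgG secondaries.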

MV4-11 [24] = assay: Induction of apoptosis in human MV4-11 cells assessed as viable cells level at 20 uM after 24 hrs by FITC annexin-V/PI staining based flow cytometry (reference value: 91.49%); type: functional; method in brief: as §1
MV4-11 [25] = assay: Induction of apoptosis in human MV4-11 cells assessed as early apoptotic cells level at 20 uM after 24 hrs by FITC annexin-V/PI staining based flow cytometry (reference value: 3.02%); type: functional; method in brief: as §1
MV4-11 [26] = assay: Induction of apoptosis in human MV4-11 cells assessed as late apoptotic cells level at 20 uM after 24 hrs by FITC annexin-V/PI staining based flow cytometry (reference value: 5.4%); type: functional; method in brief: as §1
MV4-11 [27] = assay: Induction of apoptosis in human MV4-11 cells assessed as necrotic cells level at 20 uM after 24 hrs by FITC annexin-V/PI staining based flow cytometry (reference value: 0.1%); type: functional; method in brief: as §1

Ki [1]: 5 µM | Ki [2]: 2.63 µM | GI50 (MV4-11 [3]): 5.73 µM | inhibition [4]: inactive | inhibition [5]: inactive | inhibition [6]: inactive | inhibition [7]: inactive | inhibition [8]: inactive | inhibition [9]: inactive | inhibition (Homo sapiens): inactive | inhibition [10]: 31% | inhibition [11]: inactive | inhibition [18]: Active
SMILES: COCCCNC(=O)c1sc2ncnc(Nc3cc(C)cn(C)c3=O)c2c1C
Activity (MV4-11 [12]): 6% | Activity (MV4-11 [13]): inactive | Activity (MV4-11 [14]): 72.5% | Activity (MV4-11 [15]): 12.5% | Activity (MV4-11 [16]): 8.1% | Activity (MV4-11 [17]): 6.9% | Activity (MV4-11 [19]): inactive | Activity (MV4-11 [20]): inactive | Activity (MV4-11 [21]): Active | Activity (MV4-11 [22]): Active | Activity (MV4-11 [23]): Active | Activity (MV4-11 [24]): 83.96% | Activity (MV4-11 [25]): 4.52% | Activity (MV4-11 [26]): 11.4% | Activity (MV4-11 [27]): 0.1%
